Test results as given in ChEMBL document CHEMBL5705890, “Antitumor activity of an allosteric inhibitor of centromere-associated protein-E” (Proc Natl Acad Sci U S A, 2010).

Columns and labels:
SK-UT-1 = experiment: Anticancer activity against human SK-UT-1 cells assessed as cell growth inhibition measured after 72 hrs by DAPI staining based analysis; format: functional
NCI/ADR-RES = experiment: Anticancer activity against human NCI/ADR-RES cells assessed as cell growth inhibition measured after 72 hrs by DAPI staining based analysis; format: functional
BC-3 = experiment: Anticancer activity against human BC-3 cells assessed as cell doubling measured for 72 hrs by DAPI staining based analysis; format: functional
SK-OV-3 [1] = experiment: Anticancer activity against human SK-OV-3 cells assessed as cell growth inhibition measured after 72 hrs by DAPI staining based analysis; format: functional
SW1463 = experiment: Anticancer activity against human SW1463 cells assessed as cell growth inhibition measured after 72 hrs by DAPI staining based analysis; format: functional
SW837 = experiment: Anticancer activity against human SW837 cells assessed as cell doubling measured for 72 hrs by DAPI staining based analysis; format: functional
[2] = molecular target: Centromere-associated protein E (Homo sapiens, UniProt Q02224); experiment: Binding affinity to wild-type human CENP-E assessed as inhibition constant
Centromere-associated protein E, sequence (Q02224 whole entry, the tested form may be a part): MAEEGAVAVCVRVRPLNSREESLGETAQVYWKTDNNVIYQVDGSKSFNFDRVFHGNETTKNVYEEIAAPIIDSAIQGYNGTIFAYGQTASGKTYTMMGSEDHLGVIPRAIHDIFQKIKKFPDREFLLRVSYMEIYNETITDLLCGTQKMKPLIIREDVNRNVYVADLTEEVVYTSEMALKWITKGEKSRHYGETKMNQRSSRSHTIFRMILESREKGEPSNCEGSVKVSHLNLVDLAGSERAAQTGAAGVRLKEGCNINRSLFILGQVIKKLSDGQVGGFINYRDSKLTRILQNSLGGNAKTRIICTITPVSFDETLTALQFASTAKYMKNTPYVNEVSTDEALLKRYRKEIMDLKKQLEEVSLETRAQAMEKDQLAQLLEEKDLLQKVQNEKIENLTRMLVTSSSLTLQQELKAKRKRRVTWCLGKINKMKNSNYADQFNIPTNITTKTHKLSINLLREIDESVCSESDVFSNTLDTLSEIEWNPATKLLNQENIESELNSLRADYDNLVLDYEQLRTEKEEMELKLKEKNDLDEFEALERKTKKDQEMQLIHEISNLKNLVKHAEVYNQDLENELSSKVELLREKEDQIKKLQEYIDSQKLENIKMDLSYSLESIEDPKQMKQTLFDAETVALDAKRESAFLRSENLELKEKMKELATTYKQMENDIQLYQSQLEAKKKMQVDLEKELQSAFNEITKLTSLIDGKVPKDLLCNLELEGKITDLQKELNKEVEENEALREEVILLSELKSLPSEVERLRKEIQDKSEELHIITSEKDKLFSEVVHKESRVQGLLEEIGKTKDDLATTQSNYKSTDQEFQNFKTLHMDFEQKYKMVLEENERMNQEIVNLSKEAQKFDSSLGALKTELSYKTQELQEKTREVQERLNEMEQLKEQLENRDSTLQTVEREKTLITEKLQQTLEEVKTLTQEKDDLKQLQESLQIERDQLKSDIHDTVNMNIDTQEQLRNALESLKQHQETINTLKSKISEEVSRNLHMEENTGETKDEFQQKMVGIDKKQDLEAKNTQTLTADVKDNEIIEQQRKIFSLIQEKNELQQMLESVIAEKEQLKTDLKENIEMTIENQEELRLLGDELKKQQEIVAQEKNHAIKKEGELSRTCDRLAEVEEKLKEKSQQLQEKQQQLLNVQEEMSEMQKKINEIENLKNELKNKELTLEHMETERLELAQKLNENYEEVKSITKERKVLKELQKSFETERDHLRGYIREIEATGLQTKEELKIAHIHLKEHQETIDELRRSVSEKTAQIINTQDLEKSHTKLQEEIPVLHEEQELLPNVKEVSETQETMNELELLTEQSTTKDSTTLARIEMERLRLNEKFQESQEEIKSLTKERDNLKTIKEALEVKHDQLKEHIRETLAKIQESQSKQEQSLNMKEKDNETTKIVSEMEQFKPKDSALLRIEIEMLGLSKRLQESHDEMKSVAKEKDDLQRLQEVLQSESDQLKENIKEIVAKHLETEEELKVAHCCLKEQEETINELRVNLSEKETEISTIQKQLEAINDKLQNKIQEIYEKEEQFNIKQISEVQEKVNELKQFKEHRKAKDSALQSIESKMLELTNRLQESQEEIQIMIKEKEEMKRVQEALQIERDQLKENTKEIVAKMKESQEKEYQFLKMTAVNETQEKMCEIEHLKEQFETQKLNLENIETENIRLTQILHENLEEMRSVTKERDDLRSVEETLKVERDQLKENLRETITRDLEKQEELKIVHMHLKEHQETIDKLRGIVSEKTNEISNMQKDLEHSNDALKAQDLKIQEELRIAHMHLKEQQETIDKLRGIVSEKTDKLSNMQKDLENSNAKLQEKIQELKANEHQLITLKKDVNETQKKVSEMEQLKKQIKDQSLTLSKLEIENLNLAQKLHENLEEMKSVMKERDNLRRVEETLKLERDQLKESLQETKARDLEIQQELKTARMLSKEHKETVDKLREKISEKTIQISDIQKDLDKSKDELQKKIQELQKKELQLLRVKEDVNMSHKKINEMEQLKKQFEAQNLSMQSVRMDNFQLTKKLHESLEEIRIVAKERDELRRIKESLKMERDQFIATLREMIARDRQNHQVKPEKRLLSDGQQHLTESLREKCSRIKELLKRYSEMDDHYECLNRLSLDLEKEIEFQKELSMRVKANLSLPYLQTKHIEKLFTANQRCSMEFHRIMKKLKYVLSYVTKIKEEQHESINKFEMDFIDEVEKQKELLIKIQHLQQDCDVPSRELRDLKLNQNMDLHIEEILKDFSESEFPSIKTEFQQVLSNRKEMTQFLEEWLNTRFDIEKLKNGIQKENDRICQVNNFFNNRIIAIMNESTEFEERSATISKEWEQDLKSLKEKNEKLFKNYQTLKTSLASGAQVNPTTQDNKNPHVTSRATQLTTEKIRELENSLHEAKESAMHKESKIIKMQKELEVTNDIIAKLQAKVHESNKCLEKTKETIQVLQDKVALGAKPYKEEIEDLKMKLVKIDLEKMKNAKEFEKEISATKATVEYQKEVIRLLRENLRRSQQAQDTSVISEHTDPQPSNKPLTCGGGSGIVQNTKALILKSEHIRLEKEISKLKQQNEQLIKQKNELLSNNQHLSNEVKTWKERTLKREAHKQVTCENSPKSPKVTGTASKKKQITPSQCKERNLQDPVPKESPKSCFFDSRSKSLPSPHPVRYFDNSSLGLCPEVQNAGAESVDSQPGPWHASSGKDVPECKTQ
Outline: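 CENP-E motor domain (residues 2–340, C-terminal 6-his, from E. coli BL21(DE3)) run in MT-stimulated ATPase with 500 μM ATP, 5 μM paclitaxel-stabilized MT, 1 nM enzyme in PEM25 buffer, pH 6.8. Apparent Ki taken from the concentration-response curves with explicit correction for enzyme concentration.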

SH-4 = experiment: Anticancer activity against human SH-4 cells assessed as cell doubling measured for 72 hrs by DAPI staining based analysis; format: functional
NCI-H23 = experiment: Anticancer activity against human NCI-H23 cells assessed as cell growth inhibition measured after 72 hrs by DAPI staining based analysis; format: functional
T84 = experiment: Anticancer activity against human T84 cells assessed as cell doubling measured for 72 hrs by DAPI staining based analysis; format: functional
BV-173 = experiment: Anticancer activity against human BV-173 cells assessed as cell doubling measured for 72 hrs by DAPI staining based analysis; format: functional
SW1990 = experiment: Anticancer activity against human SW1990 cells assessed as cell doubling measured for 72 hrs by DAPI staining based analysis; format: functional
MCF7 = experiment: Antitumor activity against human MCF7 cells in xenograft model assessed as tumor growth delay at 62.5 mg/kg relative to control; format: functional
SK-OV-3 [3] = experiment: Antitumor activity against human SK-OV-3 cells in xenograft model assessed as tumor growth delay at 62.5 mg/kg relative to control; format: functional
NCI-H508 = experiment: Anticancer activity against human NCI-H508 cells assessed as cell doubling measured for 72 hrs by DAPI staining based analysis; format: functional
RD = experiment: Anticancer activity against human RD cells assessed as cell doubling measured for 72 hrs by DAPI staining based analysis; format: functional
SiHa = experiment: Anticancer activity against human SiHa cells assessed as cell doubling measured for 72 hrs by DAPI staining based analysis; format: functional
HT-1080 = experiment: Anticancer activity against human HT-1080 cells assessed as cell doubling measured for 72 hrs by DAPI staining based analysis; format: functional
NCI-H82 = experiment: Anticancer activity against human NCI-H82 cells assessed as cell doubling measured for 72 hrs by DAPI staining based analysis; format: functional
HCT-8 = experiment: Anticancer activity against human HCT-8 cells assessed as cell growth inhibition measured after 72 hrs by DAPI staining based analysis; format: functional
RL = experiment: Anticancer activity against human RL cells assessed as cell growth inhibition measured after 72 hrs by DAPI staining based analysis; format: functional
SNU-423 = experiment: Anticancer activity against human SNU-423 cells assessed as cell doubling measured for 72 hrs by DAPI staining based analysis; format: functional
JEG-3 = experiment: Anticancer activity against human JEG-3 cells assessed as cell growth inhibition measured after 72 hrs by DAPI staining based analysis; format: functional
HCT-116 = experiment: Antitumor activity against human HCT-116 cells in xenograft model assessed as tumor growth delay at 125 mg/kg relative to control; format: functional
HepG2 = experiment: Anticancer activity against human HepG2 cells assessed as cell doubling measured for 72 hrs by DAPI staining based analysis; format: functional
SNU-449 = experiment: Anticancer activity against human SNU-449 cells assessed as cell doubling measured for 72 hrs by DAPI staining based analysis; format: functional
MDA-MB-435 = experiment: Anticancer activity against human MDA-MB-435 cells assessed as cell doubling measured for 72 hrs by DAPI staining based analysis; format: functional
NCI-H747 = experiment: Anticancer activity against human NCI-H747 cells assessed as cell doubling measured for 72 hrs by DAPI staining based analysis; format: functional
SW756 = experiment: Anticancer activity against human SW756 cells assessed as cell growth inhibition measured after 72 hrs by DAPI staining based analysis; format: functional
NCI-H209 = experiment: Anticancer activity against human NCI-H209 cells assessed as cell growth inhibition measured after 72 hrs by DAPI staining based analysis; format: functional
[4] = Anticancer activity against human MT-3 cells assessed as cell doubling measured for 72 hrs by DAPI staining based analysis; format: functional
J82 = experiment: Anticancer activity against human J82 cells assessed as cell doubling measured for 72 hrs by DAPI staining based analysis; format: functional
CHP-212 = experiment: Anticancer activity against human CHP-212 cells assessed as cell doubling measured for 72 hrs by DAPI staining based analysis; format: functional
OVCAR-3 = experiment: Anticancer activity against human OVCAR-3 cells assessed as cell doubling measured for 72 hrs by DAPI staining based analysis; format: functional
HN5 = experiment: Anticancer activity against human HN5 cells assessed as cell growth inhibition measured after 72 hrs by DAPI staining based analysis; format: functional
COLO 205 = experiment: Antitumor activity against human COLO 205 cells in xenograft model assessed as tumor growth delay at 62.5 mg/kg relative to control; format: functional
ACHN = experiment: Anticancer activity against human ACHN cells assessed as cell growth inhibition measured after 72 hrs by DAPI staining based analysis; format: functional
Outline: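 Cells were seeded and, after 24 h, DNA content was read as T0. Cells were then exposed to varying drug concentrations for a further 72 h (T72). Fixed cells were DAPI-stained and DNA content measured by automated imaging. T72 values were normalized to T0. GI50 is the concentration giving 50% growth inhibition between T0 and Ymax, obtained by curve fitting.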

CGTH-W-1 = experiment: Anticancer activity against human CGTH-W-1 cells assessed as cell doubling measured for 72 hrs by DAPI staining based analysis; format: functional
NCI-H2170 = experiment: Anticancer activity against human NCI-H2170 cells assessed as cell growth inhibition measured after 72 hrs by DAPI staining based analysis; format: functional
COLO 320DM = experiment: Anticancer activity against human COLO 320DM cells assessed as cell growth inhibition measured after 72 hrs by DAPI staining based analysis; format: functional
Outline: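 Cells were seeded, and DNA content at 24 h after seeding (T0) was read by imaging of fixed, DAPI-stained cells. Cells were then exposed to a range of drug concentrations for a further 72 h (T72) and DNA content was read again. T72 values were normalized to T0, and GI50 was taken from curve fits as the concentration giving 50% growth inhibition relative to T0 and Ymax.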

CC(C)Oc1ccc(C(=O)N[C@H](CNC(=O)CN(C)C)Cc2ccc(-c3cn4cccc([C@H](C)O)c4n3)cc2)cc1Cl [GSK-923295A]
GI50 (SK-UT-1): 23 nM
GI50 (NCI/ADR-RES): 3960 nM
Activity (BC-3): 2.65
GI50 (SK-OV-3 [1]): 26 nM
GI50 (SW1463): 31 nM
Activity (SW837): 1.74
Ki [2]: 3.2 nM
Activity (SH-4): 3.12
GI50 (NCI-H23): 27 nM
Activity (T84): 2.77
Activity (BV-173): 2.16
Activity (SW1990): 1.88
Activity (MCF7): 20%
Activity (SK-OV-3 [3]): 194%
Activity (NCI-H508): 3.01
Activity (RD): 2.56
Activity (SiHa): 2.36
Activity (HT-1080): 3.05
Activity (NCI-H82): 2
GI50 (HCT-8): 35 nM
GI50 (RL): 37 nM
Activity (SNU-423): 1.44
GI50 (JEG-3): 25 nM
Activity (HCT-116): 37%
Activity (HepG2): 2.45
Activity (SNU-449): 2.33
Activity (MDA-MB-435): 2.96
Activity (NCI-H747): 2.19
GI50 (SW756): 35 nM
GI50 (NCI-H209): 20 nM
Activity [4]: 2.93
Activity (J82): 2.04
Activity (CHP-212): 1.39
Activity (OVCAR-3): 1.56
GI50 (HN5): 118 nM
Activity (COLO 205): 122%
GI50 (ACHN): 61 nM
Activity (CGTH-W-1): 3.66
GI50 (NCI-H2170): 25 nM
GI50 (COLO 320DM): 306 nM
